Measured values as given in article PMC6180906 (Biochimica et biophysica acta. Molecular and cell biology …, 2018).
Where “and” joins values, the source holds several entries; their conditions need not be identical. Equal entries are not always repeated.

Tests used:
[1] = tested on: Acanthamoeba castellanii trophozoites; test: Time-dependent killing and regrowth in fresh medium; type: cell-based; details: inhibitor at approximate MAC, then fresh medium for a week
[2] = tested on: Acanthamoeba castellanii trophozoites; test: Trophozoite toxicity assay; type: cell-based; details: for IC50: Acanthamoeba castellanii, 48 h, read-out: IC50 against trophozoite growth
[3] = tested on: Acanthamoeba castellanii; type: cell-based
[4] = tested on: Acanthamoeba castellanii resting cysts; test: Cysticidal / excystment assay; type: cell-based; details: cysts from the SDS-treated process
[5] = tested on: Acanthamoeba castellanii trophozoites; test: Trophozoite growth with cholesterol supplement; type: cell-based; details: 10μM in DMSO or as FBS
In short: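 Axenic static cultures of strain ATCC 30010 were grown in 5 ml ATCC medium 712 in T-flasks at 25 °C with occasional hand shaking, seeded with about 1×10^4 trophozoites. The medium was supplemented with FBS, per ATCC medium, or with 10 µM cholesterol in DMSO. Cells were counted along the growth curve, with viability by trypan blue exclusion.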

[6] = tested on: Saccharomyces cerevisiae strain GL7; test: GL7 sterol auxotroph growth on sterol supplements; type: cell-based; details: sterol supplement, 72 h
In short: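 S. cerevisiae GL7 (lanosterol synthase-defective, ergosterol auxotroph) grown in yeast-peptone-dextrose medium with Tween 80 (15 ml/l) and a sterol supplement at 5 mg/l, or no sterol, for 72 h. Cell density was followed to stationary phase. Sterols were recovered from cells and analysed.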

[7] = target: Ac24-SMT (Acanthamoeba castellanii, UniProt L8GKC5); details: sterol 5 μM to 150 μM, 150 μM SAM, 80 μg SMT; cited from earlier work
[8] = target: T1, AcCYP51 (Acanthamoeba castellanii, UniProt L8GJB3); test: AcCYP51 sterol ligand binding, spectral titration; details: for AcCYP51 Kd: progressive titration of 4 M AcCYP51 with sterol in 40% (W/V) HPCP
[9] = target: Ac28-SMT (Acanthamoeba castellanii, UniProt L8GNG7); details: sterol 5 μM to 150 μM, 150 μM SAM, 80 μg SMT; cited from earlier work
[10] = target: T1, AcCYP51; test: CYP51 reconstitution assay, AfCPR1 redox partner, products by GC-MS; type: biochemical; details: for Yield of 14-desmethyl product from substrate by AcCYP51 (GCMS): AfCPR1 redox partner; for AcCYP51 AfCPR kcat: CYP51 reconstitution assay, 50 μM sterol, AfCPR redox partner

Q: Which results are given for C[C@H](CCCN(C)C)[C@H]1CC[C@@]2(C)[C@@H]3CC[C@H]4C(C)(C)[C@@H](O)CC[C@@]45C[C@@]35CC[C@]12C [25-azacycloartanol]?
A: Growth after 48 h treated pellets were transferred to fresh medium [1]: no growth; IC50 [2]: 0.025 µM; MAC (minimum amoebicidal concentration) ([2]; lowest concentration with no visible live trophozoites, 48 hr): 1 to 3 µM

Q: With O=c1[nH]c(=O)n([C@H]2C[C@H](O)[C@@H](CO)O2)cc1F [FUdR, 5-fluor-2-deoxyuridine] as the molecule, how does the “Encysted cells alive by trypan blue staining” value ([3]; cultures with inhibitor at stationary phase of control) read?
A: > 95%

Q: And the “Excystment of resting cysts into trophozoites under treatment” value [4]?
A: easily excysted into trophozoites by 3 days

Q: With CC(C)CCC[C@@H](C)[C@H]1CC[C@H]2[C@@H]3CC=C4C[C@@H](O)CC[C@]4(C)[C@H]3CC[C@]12C [cholesterol] as the molecule, how does the “Effect of supplement on trophozoite growth” value [5] read?
A: only a minor stimulation effect

Q: With CC(C)[C@@H](C)/C=C/[C@@H](C)[C@H]1CC[C@H]2[C@@H]3CC=C4C[C@@H](O)CC[C@]4(C)[C@H]3CC[C@]12C [compound 1, Ergosta-5,22-dienol] as the molecule, how does the “GL7 cell density at stationary phase / growth arrest” value [6] read?
A: 1 × 10^8 cells/ml

Q: For CC(C)[C@@H](C)/C=C/[C@@H](C)[C@H]1CC[C@H]2C3=CC=C4C[C@@H](O)CC[C@]4(C)[C@H]3CC[C@]12C [compound 2, Ergosta-5,7,22-trienol], which “GL7 cell density at stationary phase / growth arrest” value [6] is on record?
A: ~1 × 10^8 cells/ml

Q: With CC[C@@H](C=C[C@@H](C)[C@H]1CC[C@H]2[C@@H]3CC=C4C[C@@H](O)CC[C@]4(C)[C@H]3CC[C@]12C)C(C)C [compound 6, Poriferasta-5,22 -dienol] as the molecule, how does the “GL7 cell density at stationary phase / growth arrest” value [6] read?
A: 1 × 10^8 cells/ml

Q: For C=C(CC[C@@H](C)[C@H]1CC[C@@]2(C)C3=C(CC[C@]12C)[C@@]1(C)CC[C@H](O)[C@@H](C)[C@@H]1CC3)C(C)C [compound 10], which 24-SMT kcat [7] is on record?
A: 0 s⁻¹

Q: And the Kd [8]?
A: 41 ± 3 µM

Q: And the 28-SMT kcat [9]?
A: 0 s⁻¹

Q: And the “Yield of 14-desmethyl product from substrate by AcCYP51 (GCMS)” value (“Yield of 14-desmethyl product” below) ([10]; listed as obtusifoliol)?
A: < 95% and 95%

Q: What about the “AcCYP51 AfCPR kcat” value [10] of the same molecule?
A: 0.127 ± 0.00083 s⁻¹

Q: What about the “AcCYP51 AfCPR kcat” value ([10]; listed as obtusifoliol) of the same molecule?
A: 0.127 s⁻¹

Q: For CC[C@@H](C=C[C@@H](C)[C@H]1CC[C@H]2C3=CC=C4C[C@@H](O)CC[C@]4(C)[C@H]3CC[C@]12C)C(C)C [compound 11, Poriferasta-5,7,22-trienol], which “GL7 cell density at stationary phase / growth arrest” value [6] is on record?
A: 1 × 10^8 cells/ml

Q: What does the source list for C=C(CC[C@@H](C)[C@H]1CC[C@H]2C3=CC[C@H]4[C@H](C)[C@@H](O)CC[C@]4(C)[C@H]3CC[C@]12C)C(C)C [compound 14, 4α-Methylergosta-7, 24(28)-dienol]?
A: 24-SMT kcat [7]: 0 s⁻¹; 28-SMT kcat [9]: 0.0133 ± 0.00067 s⁻¹; AcCYP51 AfCPR kcat [10]: 0 s⁻¹

Q: With CC(C)=CCC[C@@H](C)[C@H]1CC[C@@]2(C)[C@@H]3CC[C@H]4C(C)(C)[C@@H](O)CC[C@@]45C[C@@]35CC[C@]12C [compound 21, Cycloart-24(25)-enol] as the molecule, how does the 24-SMT kcat [7] read?
A: 0.025 ± 0.0012 s⁻¹

Q: What about the Kd [8] of the same molecule?
A: 18 ± 5 µM

Q: And the 28-SMT kcat [9]?
A: 0.0075 ± 0.0005 s⁻¹

Q: What about the “Yield of 14-desmethyl product” value [10] of the same molecule?
A: no metabolism occurred

Q: And the “AcCYP51 AfCPR kcat” value [10]?
A: 0 s⁻¹

Q: With C=C(CC[C@@H](C)[C@H]1CC[C@@]2(C)[C@@H]3CC[C@H]4[C@H](C)[C@@H](O)CC[C@@]45C[C@@]35CC[C@]12C)C(C)C [compound 24, 4α-Methylcycloart-24(28)-enol] as the molecule, how does the “AcCYP51 Kd” value [8] read?
A: No fit

Q: What about the “Yield of 14-desmethyl product” value [10] of the same molecule?
A: ~ 1%

Q: And the “AcCYP51 AfCPR kcat” value [10]?
A: 0.00067 ± 0.00017 s⁻¹

Q: Which 24-SMT kcat [7] does the source give for C=C(CC[C@@H](C)[C@H]1CC[C@@]2(C)[C@@H]3CC[C@H]4C(C)(C)[C@@H](O)CC[C@@]45C[C@@]35CC[C@]12C)C(C)C [compound 27, Cycloart-24(28)-enol] here?
A: 0 s⁻¹

Q: What about the “AcCYP51 Kd” value [8] of the same molecule?
A: No fit

Q: And the 28-SMT kcat [9]?
A: 0.00383 ± 0.00083 s⁻¹

Q: What about the “AcCYP51 AfCPR kcat” value [10] of the same molecule?
A: 0 s⁻¹

Q: For C=C(CCC(C)C1CCC2(C)C3=C(CCC12C)C1(C)CCC(O)C(C)(C)C1CC3)C(C)C (stereo not drawn) [compound 32, Lanosta-8,24(28)-dienol], which Kd [8] is on record?
A: 51 ± 10 µM

Q: And the “AcCYP51 AfCPR kcat” value [10]?
A: 0.0533 ± 0.00067 s⁻¹

Q: Which results are given for CC(C)=CCC[C@@H](C)[C@H]1CC[C@@]2(C)C3=C(CC[C@]12C)[C@@]1(C)CC[C@H](O)C(C)(C)[C@@H]1CC3 [compound 33, Lanosta-8,24(25)-dienol]?
A: 24-SMT kcat [7]: 0.025 ± 0.00017 s⁻¹; Kd [8]: 46 ± 3 µM; 28-SMT kcat [9]: 0.00383 ± 0.00017 s⁻¹; AcCYP51 AfCPR kcat [10]: 0.0283 ± 0.00017 s⁻¹

Q: Which “AcCYP51 AfCPR kcat” value [10] does the source give for CC(C)CCC[C@@H](C)[C@H]1CC[C@@]2(C)C3=C(CC[C@]12C)[C@@]1(C)CC[C@H](O)C(C)(C)[C@@H]1CC3 [compound 34, Lanost-8-enol] here?
A: 0.0333 ± 3.3e-05 s⁻¹

Q: With CC(C)=CCC[C@@H](C)[C@H]1CC[C@@]2(C)C3=C(CC[C@]12C)[C@@]1(C)CC[C@H](O)C[C@@H]1CC3 [compound 35, 14α-Methylcholest-8,24(25)-dienol] as the molecule, how does the 24-SMT kcat [7] read?
A: 0.025 ± 0.00083 s⁻¹

Q: What about the 28-SMT kcat [9] of the same molecule?
A: 0.0065 ± 0.00033 s⁻¹

Q: And the “AcCYP51 AfCPR kcat” value [10]?
A: 0.0267 ± 0.0013 s⁻¹

Q: Which “AcCYP51 AfCPR kcat” value [10] does the source give for CC(C)=CCCC(C)C1CCC2(C)C3=CCC4C(C)(C)C(O)CCC4(C)C3CCC12C (stereo not drawn) [compound 36, Lanosta-7,24(25)-dienol] here?
A: 0 s⁻¹

Q: Which results are given for CC(C)=CCC[C@@H](C)[C@H]1CC[C@@]2(C)C3=C(CC[C@]12C)[C@@]1(C)CC[C@H](O)[C@@H](C)[C@@H]1CC3 [compound 37, 4α, 14α-Dimethylcholesta-8,24(25)-dienol]?
A: 24-SMT kcat [7]: 0.025 ± 0.00067 s⁻¹; 28-SMT kcat [9]: 0.0123 ± 0.00033 s⁻¹; AcCYP51 AfCPR kcat [10]: 0 s⁻¹

Q: What does the source list for C[C@@H](c1ncncc1F)[C@](O)(Cn1cncn1)c1ccc(F)cc1F [voriconazole, reference compound]?
A: Growth after 48 h treated pellets were transferred to fresh medium [1]: a few thousand trophozoites were evident; IC50 [2]: 0.14 µM; Number of cells at 48 h ([3]; reduced by a factor of 10, most dead by trypan blue staining): 2–3 × 10^4 cells/ml
